Test results reported in ChEMBL document CHEMBL1146760, “3,4-Dihydronaphthalen-1(2H)-ones: novel ligands for the benzodiazepine site of alpha5-containing GABAA receptors” (Bioorg Med Chem Lett, 2004).

Tests used:
[1] = target: T1, GABA-A receptor; alpha-5/beta-3/gamma-2 (Homo sapiens) (UniProt P18507+P28472+P31644); assay: Percentage modulation of submaximal (EC20) response to GABA-A receptor alpha-5-beta-3-gamma-2 subunits expressed in mouse fibroblast L(tk-) cells; format: functional, cell-based
Outline: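 Whole-cell patch clamp of mouse fibroblast L(tk⁻) cells stably expressing human α5β3γ2. Percentage maximum modulation of current relative to a submaximal (EC20) GABA response, taken from fitted concentration–response curves. Mean ± SEM of at least three individual curves.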

[2] = target: T2, Gamma-aminobutyric acid receptor subunit alpha-5 (Homo sapiens) (UniProt P31644); assay: Selectivity for GABA-A receptor alpha-5 subunit over alpha1,2,3 (range 10-13)
T2 sequence (whole entry): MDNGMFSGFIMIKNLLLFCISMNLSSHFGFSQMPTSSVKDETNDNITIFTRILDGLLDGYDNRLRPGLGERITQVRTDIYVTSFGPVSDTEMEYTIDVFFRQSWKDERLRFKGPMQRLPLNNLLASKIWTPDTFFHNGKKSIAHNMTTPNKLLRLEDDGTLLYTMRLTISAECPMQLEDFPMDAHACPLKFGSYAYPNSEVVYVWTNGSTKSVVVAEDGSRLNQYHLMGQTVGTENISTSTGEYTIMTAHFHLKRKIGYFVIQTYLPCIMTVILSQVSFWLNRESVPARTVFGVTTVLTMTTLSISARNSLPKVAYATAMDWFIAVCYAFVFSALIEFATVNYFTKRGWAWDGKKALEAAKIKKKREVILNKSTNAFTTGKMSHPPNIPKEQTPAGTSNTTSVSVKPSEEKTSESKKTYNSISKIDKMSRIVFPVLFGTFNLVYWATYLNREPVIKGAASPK

[3] = target: T3, GABA-A receptor; alpha-2/beta-3/gamma-2 (Homo sapiens, UniProt P18507+P28472+P47869); assay: Inhibition of [3H]-Ro- 15-1788 binding to recombinant human gamma-aminobutyric-acid A receptor alpha-2-beta-3-gamma-2; format: protein-complex assay
T3 sequence (P18507 whole entry): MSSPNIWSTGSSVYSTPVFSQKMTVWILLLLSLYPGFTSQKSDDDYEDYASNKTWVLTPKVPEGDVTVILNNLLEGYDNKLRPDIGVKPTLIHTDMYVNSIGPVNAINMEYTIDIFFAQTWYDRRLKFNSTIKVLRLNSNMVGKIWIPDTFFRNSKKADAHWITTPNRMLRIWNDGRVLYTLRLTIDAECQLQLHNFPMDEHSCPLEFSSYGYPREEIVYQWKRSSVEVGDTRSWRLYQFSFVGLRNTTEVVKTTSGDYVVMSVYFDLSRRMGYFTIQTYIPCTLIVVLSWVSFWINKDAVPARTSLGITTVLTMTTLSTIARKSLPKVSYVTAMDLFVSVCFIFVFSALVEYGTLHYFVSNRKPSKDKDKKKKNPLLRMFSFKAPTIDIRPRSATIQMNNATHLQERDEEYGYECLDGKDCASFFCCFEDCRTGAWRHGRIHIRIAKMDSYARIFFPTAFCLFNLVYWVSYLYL
T3 sequence (P28472 whole entry): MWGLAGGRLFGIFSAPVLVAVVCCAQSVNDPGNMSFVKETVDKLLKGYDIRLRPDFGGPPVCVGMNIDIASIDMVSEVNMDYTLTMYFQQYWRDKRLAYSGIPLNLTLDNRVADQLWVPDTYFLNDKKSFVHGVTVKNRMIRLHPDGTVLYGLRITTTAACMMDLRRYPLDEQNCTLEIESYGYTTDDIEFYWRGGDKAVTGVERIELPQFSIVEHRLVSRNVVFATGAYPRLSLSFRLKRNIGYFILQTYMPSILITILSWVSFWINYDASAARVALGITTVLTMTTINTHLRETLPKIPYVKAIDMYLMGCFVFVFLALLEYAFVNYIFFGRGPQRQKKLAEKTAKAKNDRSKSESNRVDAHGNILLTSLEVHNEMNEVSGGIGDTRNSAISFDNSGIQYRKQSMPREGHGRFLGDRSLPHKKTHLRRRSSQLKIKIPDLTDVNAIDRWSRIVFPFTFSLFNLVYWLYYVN
T3 sequence (P47869 whole entry): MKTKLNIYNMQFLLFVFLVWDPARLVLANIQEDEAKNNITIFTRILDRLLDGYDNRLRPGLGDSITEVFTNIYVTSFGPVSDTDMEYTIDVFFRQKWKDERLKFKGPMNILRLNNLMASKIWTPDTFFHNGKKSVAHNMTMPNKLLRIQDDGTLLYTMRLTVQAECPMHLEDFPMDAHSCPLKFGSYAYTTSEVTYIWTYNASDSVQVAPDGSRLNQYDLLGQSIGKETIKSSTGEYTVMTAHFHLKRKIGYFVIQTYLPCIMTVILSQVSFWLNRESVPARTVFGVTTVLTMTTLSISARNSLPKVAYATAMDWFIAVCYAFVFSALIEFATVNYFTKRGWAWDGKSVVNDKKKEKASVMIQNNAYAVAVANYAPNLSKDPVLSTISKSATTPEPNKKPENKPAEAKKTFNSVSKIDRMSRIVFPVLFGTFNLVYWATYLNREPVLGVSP
Outline: (§1)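 Displacement of [3H]Ro 15-1788 from recombinant human GABAA receptor subtypes; Ki reported as mean ± SEM of at least three independent determinations, or mean of two determinations with both individual values shown.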

[4] = target: T4, GABA-A receptor; alpha-3/beta-3/gamma-2 (Homo sapiens, UniProt P18507+P28472+P34903); assay: Inhibition of [3H]-Ro- 15-1788 binding to recombinant human gamma-aminobutyric-acid A receptor alpha-3-beta-3-gamma-2; format: protein-complex assay; outline: as §1
T4 sequence (P18507 whole entry): T3 sequence (P18507 whole entry)
T4 sequence (P28472 whole entry): T3 sequence (P28472 whole entry)
T4 sequence (P34903 whole entry): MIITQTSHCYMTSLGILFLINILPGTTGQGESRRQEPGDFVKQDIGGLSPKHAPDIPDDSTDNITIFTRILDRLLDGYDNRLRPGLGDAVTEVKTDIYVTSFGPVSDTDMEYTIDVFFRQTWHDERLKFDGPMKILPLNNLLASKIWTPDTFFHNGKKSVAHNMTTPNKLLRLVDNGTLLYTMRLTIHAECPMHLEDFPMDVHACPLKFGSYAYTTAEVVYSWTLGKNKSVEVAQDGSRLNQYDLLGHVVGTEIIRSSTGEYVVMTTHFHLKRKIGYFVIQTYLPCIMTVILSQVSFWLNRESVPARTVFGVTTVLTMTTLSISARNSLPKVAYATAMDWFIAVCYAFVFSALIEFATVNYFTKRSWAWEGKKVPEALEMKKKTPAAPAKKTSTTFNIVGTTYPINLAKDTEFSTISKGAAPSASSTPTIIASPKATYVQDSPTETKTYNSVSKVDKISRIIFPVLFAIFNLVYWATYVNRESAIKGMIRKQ

[5] = target: T5, GABA-A receptor; alpha-5/beta-3/gamma-2 (Homo sapiens, UniProt P18507+P28472+P31644); assay: Inhibition of [3H]-Ro- 15-1788 binding to human GABA-A receptor alpha-5-beta-3-gamma-2 subunits; format: protein-complex assay; outline: as §1
T5 sequence (P18507 whole entry): T3 sequence (P18507 whole entry)
T5 sequence (P28472 whole entry): T3 sequence (P28472 whole entry)
T5 sequence (P31644 whole entry): T2 sequence (whole entry)

[6] = target: T6, GABA-A receptor; alpha-1/beta-3/gamma-2 (Homo sapiens, UniProt P14867+P18507+P28472); assay: Inhibition of [3H]-Ro- 15-1788 binding to recombinant human gamma-aminobutyric-acid A receptor alpha-1-beta-3-gamma-2; format: protein-complex assay; outline: as §1
T6 sequence (P14867 whole entry): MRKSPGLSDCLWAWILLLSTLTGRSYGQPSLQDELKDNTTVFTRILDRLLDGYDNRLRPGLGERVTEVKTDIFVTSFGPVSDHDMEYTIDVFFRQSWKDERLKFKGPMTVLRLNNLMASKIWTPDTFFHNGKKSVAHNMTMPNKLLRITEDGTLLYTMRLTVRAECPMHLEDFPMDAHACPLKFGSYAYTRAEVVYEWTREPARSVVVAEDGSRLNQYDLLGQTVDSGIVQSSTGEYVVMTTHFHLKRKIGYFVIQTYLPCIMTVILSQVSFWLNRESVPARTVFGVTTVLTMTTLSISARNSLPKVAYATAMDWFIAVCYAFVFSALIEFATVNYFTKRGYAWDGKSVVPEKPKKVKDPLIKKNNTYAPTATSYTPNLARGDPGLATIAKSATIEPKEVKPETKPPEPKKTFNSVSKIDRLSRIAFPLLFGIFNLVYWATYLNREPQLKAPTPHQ
T6 sequence (P18507 whole entry): T3 sequence (P18507 whole entry)
T6 sequence (P28472 whole entry): T3 sequence (P28472 whole entry)

[7] = target: T1, GABA-A receptor; alpha-5/beta-3/gamma-2 (Homo sapiens); assay: Percentage modulation of submaximal (EC20) response to GABA-A receptor alpha-5-beta-3-gamma-2 subunits expressed in Xenopus laevis oocytes; format: functional, cell-based; conditions: Oocyte
[8] = target: T2, Gamma-aminobutyric acid receptor subunit alpha-5 (Homo sapiens); assay: Selectivity for GABA-A receptor alpha-5 subunit over alpha1,2,3 (range 5-11)
[9] = target: T2, Gamma-aminobutyric acid receptor subunit alpha-5 (Homo sapiens); assay: Selectivity for GABA-A receptor alpha-5 subunit over alpha1,2,3 (range 5-15)
[10] = target: T2, Gamma-aminobutyric acid receptor subunit alpha-5 (Homo sapiens); assay: Selectivity for GABA-A receptor alpha-5 subunit over alpha1,2,3 (range 7-13)
[11] = target: T2, Gamma-aminobutyric acid receptor subunit alpha-5 (Homo sapiens); assay: Selectivity for GABA-A receptor alpha-5 subunit over alpha1,2,3 (range 3-12)
[12] = target: T2, Gamma-aminobutyric acid receptor subunit alpha-5 (Homo sapiens); assay: Selectivity for GABA-A receptor alpha5 subunit over alpha1,2,3 (range 5-9)
[13] = target: T2, Gamma-aminobutyric acid receptor subunit alpha-5 (Homo sapiens); assay: Selectivity for GABA-A receptor alpha-5 subunit over alpha1,2,3 (range 16-38)
[14] = target: T2, Gamma-aminobutyric acid receptor subunit alpha-5 (Homo sapiens); assay: Selectivity for GABA-A receptor alpha-5 subunit over alpha1,2,3 (range 6-14)
[15] = target: T2, Gamma-aminobutyric acid receptor subunit alpha-5 (Homo sapiens); assay: Selectivity for GABA-A receptor alpha-5 subunit over alpha1,2,3
[16] = target: T2, Gamma-aminobutyric acid receptor subunit alpha-5 (Homo sapiens); assay: Selectivity for GABA-A receptor alpha-5 subunit over alpha1,2,3 (range 6-8)
[17] = target: T2, Gamma-aminobutyric acid receptor subunit alpha-5 (Homo sapiens); assay: Selectivity for GABA-A receptor alpha-5 subunit over alpha1,2,3 (range 14-35)

Structure (SMILES) | Efficacy [1] [%] | Ki [3] [nM] | Ki [4] [nM] | Ki [5] [nM] | Ki [6] [nM] | Efficacy [7] [%] | other results
COc1nc(CSc2ccc(-c3nccs3)c3c2C(=O)CC(C)C3)ns1 (stereo not given) | 57 | 34 | 35 | 3.2 | 40 |  | Selectivity [2]: 13
CC1CC(=O)c2c(Sc3cccs3)ccc(-c3ccccn3)c2C1 (stereo not given) |  | 5.4 | 4.5 | 0.5 | 2.3 | 50 | Selectivity [8]: 11
CCSc1ccc(-c2nccs2)c2c1C(=O)CC(C)C2 (stereo not given) |  | 15 | 12 | 1 | 5.4 | -8 | Selectivity [9]: 15
CCSc1ccc(-c2ccccn2)c2c1C(=O)CC(C)C2 (stereo not given) |  | 13 | 15 | 1.9 | 25 | 2 | Selectivity [10]: 13
CSc1ccc(-c2ccccn2)c2c1C(=O)CC(C)(C)C2 | -32 | 60 | 59 | 19 | 229 |  | Selectivity [11]: 12
CCSc1ccc(-c2cnccn2)c2c1C(=O)CC(C)C2 (stereo not given) |  | 19 | 13 | 2.1 | 11 | 2 | Selectivity [12]: 9
CC1CC(=O)c2c(SCc3ncn(C)n3)ccc(-c3nccs3)c2C1 (stereo not given) | 29 | 20 | 16 | 1 | 38 |  | Selectivity [13]: 38
CCSc1ccc(-c2ncco2)c2c1C(=O)CC(C)C2 (stereo not given) |  | 38 | 16 | 2.6 | 37 | 5 | Selectivity [14]: 14
CCSc1ccc(-c2ccccn2)c2c1C(=O)CCC2 |  | > 300 | > 300 | 103 | > 300 |  | Selectivity [15]: > 3
CNC1=Nc2ccc(Cl)cc2C(c2ccccc2)=[N+]([O-])C1 | 99 |  |  |  |  | 134 | 
CSc1ccc(-c2ccccn2)c2c1C(=O)CC(C)C2 (stereo not given) |  | 63 | 42 | 7.5 | 63 | -5 | Selectivity [16]: 8
CC1CC(=O)c2c(SCc3cn[nH]n3)ccc(-c3nccs3)c2C1 (stereo not given) | 6 | 57 | 36 | 2.6 | 92 |  | Selectivity [17]: 35
CCc1c(C(=O)OC)ncc2[nH]c3cc(OC)c(OC)cc3c12 | -57 |  |  |  |  | -34 | 
CCSc1ccc(-c2cccc[n+]2[O-])c2c1C(=O)CC(C)C2 (stereo not given) | 80 | 271 | 286 | 25 | > 300 |  | Selectivity [15]: > 11
